The text below walks through data of ChEMBL document CHEMBL1138325, “Design, synthesis, in vitro, and in vivo characterization of phenylpiperazines and pyridinylpiperazines as potent and selective antagonists of the melanocortin-4 receptor” (J Med Chem, 2007).

The nature of data set [1]: Oral bioavailability in Sprague-Dawley rat at 10 mg/kg, po. The format is ADME, organism-based. Conditions: in vivo. The method, boiled down:
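Sprague–Dawley rats, three animals per route; i.v. dose 5 mg/kg and oral 10 mg/kg. Brain concentrations and brain/plasma ratios taken from the oral dosing at 1 and 4 h post-dose.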

Data set [2] can be described thus: Ratio of drug level in brain to plasma in CD1 mouse at 5 mg/kg, iv after 4 hrs. The data set is classed as ADME, organism-based. Set-up: dose 5 mg/kg, route intravenous. Conditions: brain and plasma, read-out: BPR.
Data set [3] is described as follows: Volume of distribution in CD1 mouse at 5 mg/kg, iv. The format is ADME, organism-based. Also noted: dose 5 mg/kg, route intravenous. The note with it: in vivo. The method, boiled down:
(§1)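 CD-1 mice, three animals per route; single i.v. dose at 5 mg/kg and oral gavage at 10 mg/kg. Plasma PK parameters derived; brain concentrations and brain/plasma ratios taken from the i.v. dosing at 1 and 4 h.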

For data set [4], the target named is Melanocortin receptor 3 (Homo sapiens, UniProt P41968). The data set can be described thus: Displacement of [125I]NDPMSH from human MC3R expressed in HEK293 cells. The format is cell-based. For orientation: In a radioligand displacement assay an active substance lowers the binding of a labelled ligand.
Melanocortin receptor 3 (Homo sapiens, UniProt P41968), sequence (P41968 whole entry): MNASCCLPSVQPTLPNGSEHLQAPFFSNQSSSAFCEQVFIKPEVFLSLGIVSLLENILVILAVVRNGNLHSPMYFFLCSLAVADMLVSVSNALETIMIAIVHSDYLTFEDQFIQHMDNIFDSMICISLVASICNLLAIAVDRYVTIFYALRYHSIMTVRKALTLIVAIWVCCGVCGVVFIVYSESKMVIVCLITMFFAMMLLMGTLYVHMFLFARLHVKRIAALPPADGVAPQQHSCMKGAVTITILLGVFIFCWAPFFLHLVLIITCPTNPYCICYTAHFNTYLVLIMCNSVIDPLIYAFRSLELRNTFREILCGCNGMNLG
Data set [5] can be described thus: Half life in CD1 mouse at 5 mg/kg, iv. The data set is classed as ADME, organism-based. Also noted: dose 5 mg/kg, route intravenous. Conditions: in vivo. The method, boiled down: (§2)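 CD-1 mice, three animals, dosed i.v. at 5 mg/kg and by oral gavage at 10 mg/kg. Plasma CL, Vd, t1/2, Cmax, Tmax, oral AUC and F% were derived. Brain concentrations and brain/plasma ratios at 1 and 4 h were taken from the i.v. dosing.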

Data set [6] is described as follows: AUC in dog at 10 mg/kg, po. The format is ADME, organism-based, Canis lupus familiaris. Also noted: dose 10 mg/kg, route oral. The note with it: plasma.
Data set [7] can be described thus: Tmax in monkey at 10 mg/kg, po. The note with it: rhesus monkey, in vivo. The data set is classed as ADME, organism-based, Macaca mulatta. Also noted: dose 10 mg/kg, route oral.
Data set [8] is described as follows: Half life in monkey at 5 mg/kg, iv. The data set is classed as ADME, organism-based, Macaca mulatta. Set-up: dose 5 mg/kg, route intravenous. Conditions: rhesus monkey, in vivo.
For data set [9], the target named is Melanocortin receptor 3 (Mus musculus, UniProt P33033). The data set is described as follows: Binding affinity to mouse MC3R.
Melanocortin receptor 3 (Mus musculus, UniProt P33033), sequence (P33033 whole entry): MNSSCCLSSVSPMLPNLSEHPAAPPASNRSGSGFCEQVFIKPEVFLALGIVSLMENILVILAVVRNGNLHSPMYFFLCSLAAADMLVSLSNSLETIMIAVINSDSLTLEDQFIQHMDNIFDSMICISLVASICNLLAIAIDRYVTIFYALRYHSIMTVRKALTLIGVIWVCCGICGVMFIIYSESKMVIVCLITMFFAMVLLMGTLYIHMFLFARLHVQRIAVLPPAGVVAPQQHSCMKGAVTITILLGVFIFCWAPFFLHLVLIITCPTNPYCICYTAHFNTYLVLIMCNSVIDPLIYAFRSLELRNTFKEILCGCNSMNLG
Data set [10] in a line: Cmax in dog at 10 mg/kg, po. The data set is classed as ADME, organism-based, Canis lupus familiaris. Set-up: dose 10 mg/kg, route oral. Conditions: in vivo.
Data set [11] can be described thus: Ratio of drug level in brain to plasma in CD1 mouse at 10 mg/kg, ip. The format is ADME, organism-based. Also noted: dose 10 mg/kg, route intraperitoneal. The note with it: read-out: BPR.
The nature of data set [12]: Half life in Sprague-Dawley rat at 5 mg/kg, iv and 10 mg/kg, po. The data set is classed as ADME, organism-based. Conditions: in vivo.
A short description of data set [13]: AUC in dog at 5 mg/kg, iv. The data set is classed as ADME, organism-based, Canis lupus familiaris. Also noted: dose 5 mg/kg, route intravenous. The note with it: plasma.
Data set [14] can be described thus: Volume of distribution in dog at 5 mg/kg, iv. The data set is classed as ADME, organism-based, Canis lupus familiaris. Set-up: dose 5 mg/kg, route intravenous. Conditions: in vivo.
Data set [15] in a line: AUC in CD1 mouse at 10 mg/kg, ip. The data set is classed as ADME, organism-based. Conditions: plasma. Also noted: dose 10 mg/kg, route intraperitoneal. The method, boiled down: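 CD-1 mice, single intraperitoneal dose of 10 mg/kg, n = 3. Plasma concentration followed over time, giving Cmax, Tmax and AUC.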
A short description of data set [16]: Tmax in CD1 mouse at 10 mg/kg, po. The note with it: in vivo. The data set is classed as ADME, organism-based. Also noted: dose 10 mg/kg, route oral. The method, boiled down:
as §1

The target of data set [17] is Cytochrome P450 2C9 (Homo sapiens, UniProt P11712). The data set is described as follows: Inhibition of CYP2C9. The format is ADME.
Cytochrome P450 2C9, sequence (P11712 whole entry): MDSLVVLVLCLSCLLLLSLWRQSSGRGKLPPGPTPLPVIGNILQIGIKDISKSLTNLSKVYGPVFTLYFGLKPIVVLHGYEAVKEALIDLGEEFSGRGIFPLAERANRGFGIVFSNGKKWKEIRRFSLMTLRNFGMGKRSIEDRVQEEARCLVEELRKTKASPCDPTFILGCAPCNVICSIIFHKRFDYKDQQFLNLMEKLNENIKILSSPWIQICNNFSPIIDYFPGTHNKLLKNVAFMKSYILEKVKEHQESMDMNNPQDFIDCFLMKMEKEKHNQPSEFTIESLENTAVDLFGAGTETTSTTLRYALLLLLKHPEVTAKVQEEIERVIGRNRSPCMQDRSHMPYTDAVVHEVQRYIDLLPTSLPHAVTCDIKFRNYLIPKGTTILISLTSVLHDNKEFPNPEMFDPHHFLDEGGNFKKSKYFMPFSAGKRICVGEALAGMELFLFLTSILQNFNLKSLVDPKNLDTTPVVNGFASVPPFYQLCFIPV
The nature of data set [18]: Plasma concentration in CD1 mouse at 10 mg/kg, ip after 8 hrs. The data set is classed as ADME, organism-based. Set-up: dose 10 mg/kg, route intraperitoneal.
Data set [19] is described as follows: Clearance in CD1 mouse at 5 mg/kg, iv. The format is ADME, organism-based. Set-up: dose 5 mg/kg, route intravenous. The note with it: in vivo. The method, boiled down: as §2
A short description of data set [20]: Clearance in Sprague-Dawley rat at 5 mg/kg, iv and 10 mg/kg, po. The format is ADME, organism-based. The note with it: in vivo.

As for `CC(C)C[C@H](NC(=O)CCN(C)C)c1cc(Cl)ccc1N1CCN(C(=O)[C@H](C)Cc2ccc(Cl)cc2)CC1`, the bioavailability in data set [1] came out at 18%. In addition, the Kp at 4 h in [2] was found to be 2.2. Further, the Vd worked out at 11 L/kg in data set [3] and 11.8 L/kg in [14]. Further, the Ki was found to be 710 nM in data set [4] and 340 nM in data set [9]. Moreover, the values for the half-life in data set [5], in [8] and in [12] were 3.5 h, 4.1 h and 2.2 h, respectively. Besides, the AUC in data set [6] worked out at 1480 ng·h/mL; in [13] it was 2510 ng·h/mL; in [15], 3070 ng·h/mL. Also, the Tmax in data set [7] is 2.7 h; in data set [16], 0.5 h. The compound further yielded a Cmax in data set [10] of 142 ng/mL. In addition, the Kp in data set [11] was found to be 2. For the same compound, the IC50 in data set [17] is over 10000 nM. In data set [18], this compound showed a concentration at 8 h of 100 ng/mL. Further, the clearance turned out to be 36 mL/min/kg in data set [19] and 13 mL/min/kg in data set [20].

As a reminder, the bioavailability is dose-corrected exposure relative to a reference, in per cent. In general, Vd refers to a proportionality between amount in the body and measured concentration, not a real space. The term Ki denotes the dissociation constant of the complex between target and ligand, obtained from inhibition or displacement. The term half-life denotes the time needed for the level to fall by half in the phase considered. By AUC is commonly meant the area under the concentration-time curve, a measure of exposure. In general, Tmax refers to the time at which the peak concentration occurs. The Cmax is the highest concentration seen after dosing. The IC50 is the midpoint of a concentration-inhibition curve.
